Data reported in ChEMBL document CHEMBL1124395, “Studies on bioactive compounds. 13. Synthesis and lack of growth-inhibitory properties of cyclohexane-1,2,4-triol 1,2-diesters, which resemble ring C of the phorbol ester molecule” (J Med Chem, 1989).

Legend:
[1] = Concentration which cause half-maximal Lactate dehydrogenase release in […]
Summary of the method: (§1)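 A549 cells (1 × 10^5/well) exposed 24 h to compound in medium with only 1% fetal calf serum; diacylglycerols added 3 times at 6-hourly intervals. Supernatant briefly centrifuged and kept on ice, then LDH activity read spectrophotometrically. Maximal releasable LDH came from control cells lysed with 1% Triton X-100. Half-maximal release was obtained by linear regression of the linear part of curves (≥5 concentrations, four experiments).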

[2] = Concentration which cause half-maximal Lactate dehydrogenase in […]; summary of the method: as §1
Homo sapiens = species: Homo sapiens; test: Concentration which cause half-maximal growth inhibition of human A549 lung carcinoma cell line; assay type: functional
Summary of the method: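 A549 human lung carcinoma cells ((2-5) × 10^4/well) grown in Ham's F12 with 10% fetal calf serum under 95% air/5% CO2 with compound for 4-5 days, until controls were confluent. Medium and compound were renewed every 2 days; diacylglycerols were added three times daily at 6-h intervals for 3 days. Final DMSO was ≤0.5%. Cells were trypsinised and counted by hemocytometer or Coulter counter. The 50% growth-inhibitory concentration was taken by linear regression (≥5 concentrations, four experiments).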

Compound | LC50 [1] [µM] | LC50 [2] [µM] | IC50 (Homo sapiens) [µM]
CCCCCCCCCCCCCC(=O)O[C@@]12[C@H](OC(C)=O)[C@@H](C)[C@@]3(O)[C@@H](C=C(CO)C[C@]4(C)C(=O)C(C)=C[C@@H]34)[C@@H]1C2(C)C | > 1 | – | –
CCCCCCCC(=O)OC[C@@H](CO)OC(=O)CCCCCCC | – | 56 | 44
CCCCCCCC(=O)O[C@H]1CC[C@H](O)C[C@@H]1OC(=O)CCCCCCC | – | 46 | 58
CCCCCCCC(=O)O[C@H]1CC[C@H](O)C[C@H]1OC(=O)CCCCCCC | 31 | – | 49
CCCCCCCC(=O)O[C@@H]1CC[C@H](O)C[C@H]1OC(=O)CCCCCCC | – | 36 | 43
CCCCCCCC/C=C\CCCCCCCC(=O)OCC(CO)OC(C)=O (stereo unspecified) | 75 | – | 70
